Results as given in the M2OR odorant receptor database.
Numbering of substitutions follows the chain as printed.

How the values were obtained:
Details in all cases: stereoisomer not certain
[1] = tested on: T1, O10A2 H43R H207R K258T
T1 sequence (whole entry): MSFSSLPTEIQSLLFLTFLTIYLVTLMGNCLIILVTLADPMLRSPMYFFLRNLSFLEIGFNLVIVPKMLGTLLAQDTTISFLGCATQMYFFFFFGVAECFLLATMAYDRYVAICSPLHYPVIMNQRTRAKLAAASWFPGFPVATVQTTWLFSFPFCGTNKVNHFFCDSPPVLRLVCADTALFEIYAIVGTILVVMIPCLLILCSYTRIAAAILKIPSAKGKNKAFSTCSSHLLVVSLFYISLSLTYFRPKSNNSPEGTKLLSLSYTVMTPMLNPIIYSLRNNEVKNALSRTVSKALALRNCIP
Outline: (§1)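 Whether a receptor–molecule pair is responsive (active) rests on the original authors' judgment that its measured signal was statistically different from baseline. Pairs without that judgment are non-responsive (inactive). Sources used varied assay methods, commonly transient luciferase assays in mammalian cell lines.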

[2] = tested on: T2, O10A3 C8G
T2 sequence (whole entry): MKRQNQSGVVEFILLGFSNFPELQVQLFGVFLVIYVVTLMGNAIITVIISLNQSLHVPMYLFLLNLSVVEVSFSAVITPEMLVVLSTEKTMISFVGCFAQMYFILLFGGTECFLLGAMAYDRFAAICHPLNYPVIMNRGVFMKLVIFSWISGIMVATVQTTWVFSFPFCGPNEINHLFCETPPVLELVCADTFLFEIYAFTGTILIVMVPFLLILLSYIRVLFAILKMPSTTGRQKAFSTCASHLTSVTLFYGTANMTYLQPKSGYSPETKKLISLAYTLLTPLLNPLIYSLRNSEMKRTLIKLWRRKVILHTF
Outline: as §1

[3] = tested on: T3, O10A6
T3 sequence (whole entry): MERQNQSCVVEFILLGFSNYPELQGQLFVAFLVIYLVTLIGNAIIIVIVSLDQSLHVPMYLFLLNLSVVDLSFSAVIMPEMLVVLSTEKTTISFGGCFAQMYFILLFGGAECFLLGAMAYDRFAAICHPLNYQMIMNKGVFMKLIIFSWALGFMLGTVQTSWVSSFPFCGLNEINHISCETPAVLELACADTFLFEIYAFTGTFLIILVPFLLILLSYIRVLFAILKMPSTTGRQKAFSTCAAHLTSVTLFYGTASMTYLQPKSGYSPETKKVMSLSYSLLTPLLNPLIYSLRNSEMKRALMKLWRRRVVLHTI
Outline: as §1

[4] = tested on: T4, O10AD G65C
T4 sequence (whole entry): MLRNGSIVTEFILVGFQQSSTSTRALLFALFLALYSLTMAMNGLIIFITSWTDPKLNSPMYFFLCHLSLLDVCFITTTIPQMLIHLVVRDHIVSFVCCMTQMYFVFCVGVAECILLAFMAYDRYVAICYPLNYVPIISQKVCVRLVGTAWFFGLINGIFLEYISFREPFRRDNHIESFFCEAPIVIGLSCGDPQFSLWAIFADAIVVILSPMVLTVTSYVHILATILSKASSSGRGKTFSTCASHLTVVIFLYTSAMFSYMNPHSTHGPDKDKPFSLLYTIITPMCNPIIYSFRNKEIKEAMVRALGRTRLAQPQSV
Outline: as §1

[5] = tested on: T5, O10D3 V134A R197K
T5 sequence (whole entry): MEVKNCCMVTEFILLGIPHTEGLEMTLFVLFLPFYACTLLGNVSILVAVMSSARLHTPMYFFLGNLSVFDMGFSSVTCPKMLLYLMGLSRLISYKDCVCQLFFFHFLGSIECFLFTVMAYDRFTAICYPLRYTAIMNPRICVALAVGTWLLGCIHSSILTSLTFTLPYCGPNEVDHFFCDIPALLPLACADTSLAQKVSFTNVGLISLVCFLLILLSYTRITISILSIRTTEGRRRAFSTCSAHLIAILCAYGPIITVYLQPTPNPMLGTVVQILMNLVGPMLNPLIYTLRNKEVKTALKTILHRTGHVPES
Outline: as §1

[6] = tested on: T6, O10G4 L24P V195E
T6 sequence (whole entry): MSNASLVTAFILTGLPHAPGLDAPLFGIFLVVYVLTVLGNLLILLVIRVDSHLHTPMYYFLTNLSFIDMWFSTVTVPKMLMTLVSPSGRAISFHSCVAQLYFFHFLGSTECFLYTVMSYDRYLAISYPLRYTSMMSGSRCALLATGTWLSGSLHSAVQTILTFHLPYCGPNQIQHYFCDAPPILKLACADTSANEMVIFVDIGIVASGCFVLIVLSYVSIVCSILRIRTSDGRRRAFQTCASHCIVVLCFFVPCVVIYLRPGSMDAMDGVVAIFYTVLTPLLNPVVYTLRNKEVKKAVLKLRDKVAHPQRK
Outline: as §1

[7] = tested on: T7, O10G7 A18V P19Q G20A
T7 sequence (whole entry): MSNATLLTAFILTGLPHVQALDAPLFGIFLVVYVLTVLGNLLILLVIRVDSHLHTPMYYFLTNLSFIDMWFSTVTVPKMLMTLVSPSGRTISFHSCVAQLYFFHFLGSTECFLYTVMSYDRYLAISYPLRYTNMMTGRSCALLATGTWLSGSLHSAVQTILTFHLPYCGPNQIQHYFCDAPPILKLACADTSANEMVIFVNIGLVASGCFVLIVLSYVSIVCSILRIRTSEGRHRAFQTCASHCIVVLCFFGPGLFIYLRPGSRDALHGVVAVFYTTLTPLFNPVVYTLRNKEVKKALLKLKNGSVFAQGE
Outline: as §1

[8] = tested on: T8, O10G7 I28V
T8 sequence (whole entry): T7 sequence (whole entry) with V18A, Q19P, A20G, I28V
Outline: as §1

[9] = tested on: T9, O10H2
T9 sequence (whole entry): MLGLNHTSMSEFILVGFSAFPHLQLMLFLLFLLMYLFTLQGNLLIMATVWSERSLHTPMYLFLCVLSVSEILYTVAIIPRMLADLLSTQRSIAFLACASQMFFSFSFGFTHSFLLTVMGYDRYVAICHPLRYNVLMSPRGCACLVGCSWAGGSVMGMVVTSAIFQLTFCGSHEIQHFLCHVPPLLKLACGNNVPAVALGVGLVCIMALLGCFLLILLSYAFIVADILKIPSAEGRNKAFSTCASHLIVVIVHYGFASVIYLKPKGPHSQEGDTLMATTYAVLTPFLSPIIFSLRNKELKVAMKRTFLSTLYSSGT
Outline: as §1

[10] = tested on: T10, O10H3 R54H
T10 sequence (whole entry): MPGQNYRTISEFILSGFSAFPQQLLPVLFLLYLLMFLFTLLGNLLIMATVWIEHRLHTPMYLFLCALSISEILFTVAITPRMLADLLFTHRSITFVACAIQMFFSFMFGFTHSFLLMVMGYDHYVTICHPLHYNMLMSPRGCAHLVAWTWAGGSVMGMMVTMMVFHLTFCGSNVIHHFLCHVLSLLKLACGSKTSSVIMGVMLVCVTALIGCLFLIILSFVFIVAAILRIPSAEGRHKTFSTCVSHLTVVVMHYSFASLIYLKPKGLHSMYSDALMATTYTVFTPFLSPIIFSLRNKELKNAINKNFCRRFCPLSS
Outline: as §1

[11] = tested on: T11, O10H4 I50V
T11 sequence (whole entry): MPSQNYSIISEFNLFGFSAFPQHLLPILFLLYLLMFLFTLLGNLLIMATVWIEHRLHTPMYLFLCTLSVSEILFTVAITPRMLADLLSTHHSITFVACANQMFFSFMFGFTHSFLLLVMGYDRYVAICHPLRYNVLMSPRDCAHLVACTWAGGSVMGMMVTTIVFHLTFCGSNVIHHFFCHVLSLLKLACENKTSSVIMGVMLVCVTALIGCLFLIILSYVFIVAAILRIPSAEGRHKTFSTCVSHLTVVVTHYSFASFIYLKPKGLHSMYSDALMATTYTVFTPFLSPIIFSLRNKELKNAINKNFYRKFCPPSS
Outline: as §1

[12] = tested on: T12, O10H5 S268Y
T12 sequence (whole entry): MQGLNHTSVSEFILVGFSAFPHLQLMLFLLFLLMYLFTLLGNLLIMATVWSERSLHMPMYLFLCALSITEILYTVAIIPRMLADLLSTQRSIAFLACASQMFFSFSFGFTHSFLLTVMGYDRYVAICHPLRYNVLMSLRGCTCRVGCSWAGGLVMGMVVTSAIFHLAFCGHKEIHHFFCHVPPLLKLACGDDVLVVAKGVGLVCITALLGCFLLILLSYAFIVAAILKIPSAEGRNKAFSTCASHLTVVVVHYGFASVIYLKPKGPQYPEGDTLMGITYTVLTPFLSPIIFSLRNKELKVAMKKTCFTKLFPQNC
Outline: as §1

[13] = tested on: T13, O10J1 M62I I103M
T13 sequence (whole entry): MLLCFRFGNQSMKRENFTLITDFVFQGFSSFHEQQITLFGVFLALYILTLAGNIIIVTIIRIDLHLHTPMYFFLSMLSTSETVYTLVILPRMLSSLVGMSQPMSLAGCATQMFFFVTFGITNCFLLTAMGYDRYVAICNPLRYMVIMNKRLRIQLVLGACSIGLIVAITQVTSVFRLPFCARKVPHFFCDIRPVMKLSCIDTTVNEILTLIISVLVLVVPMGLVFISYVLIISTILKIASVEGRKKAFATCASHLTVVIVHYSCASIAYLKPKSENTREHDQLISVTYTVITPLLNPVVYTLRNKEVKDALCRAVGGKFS
Outline: as §1

[14] = tested on: T14, O10J1 M62I
T14 sequence (whole entry): T13 sequence (whole entry) with M103I
Outline: as §1

[15] = tested on: T15, O10J3 Q235R E319G
T15 sequence (whole entry): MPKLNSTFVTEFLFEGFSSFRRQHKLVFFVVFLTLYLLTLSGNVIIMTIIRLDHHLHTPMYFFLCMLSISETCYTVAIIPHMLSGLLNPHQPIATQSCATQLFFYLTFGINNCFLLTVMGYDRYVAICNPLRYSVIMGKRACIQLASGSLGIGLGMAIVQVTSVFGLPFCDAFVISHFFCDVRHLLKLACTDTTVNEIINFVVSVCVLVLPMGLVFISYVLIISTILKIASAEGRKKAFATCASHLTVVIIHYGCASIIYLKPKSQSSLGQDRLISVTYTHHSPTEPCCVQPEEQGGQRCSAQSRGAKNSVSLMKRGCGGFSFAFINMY
Outline: as §1

[16] = tested on: T16, O10P1 R195K
T16 sequence (whole entry): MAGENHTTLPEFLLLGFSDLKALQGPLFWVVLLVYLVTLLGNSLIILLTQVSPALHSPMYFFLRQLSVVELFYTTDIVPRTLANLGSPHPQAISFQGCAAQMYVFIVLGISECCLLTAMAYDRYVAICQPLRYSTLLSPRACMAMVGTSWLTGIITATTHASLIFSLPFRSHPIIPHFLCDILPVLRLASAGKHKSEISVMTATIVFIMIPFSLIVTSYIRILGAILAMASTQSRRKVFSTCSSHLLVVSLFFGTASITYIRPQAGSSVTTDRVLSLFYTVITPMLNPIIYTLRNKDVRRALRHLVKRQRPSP
Outline: as §1

[17] = tested on: T17, O10Q1 E12D
T17 sequence (whole entry): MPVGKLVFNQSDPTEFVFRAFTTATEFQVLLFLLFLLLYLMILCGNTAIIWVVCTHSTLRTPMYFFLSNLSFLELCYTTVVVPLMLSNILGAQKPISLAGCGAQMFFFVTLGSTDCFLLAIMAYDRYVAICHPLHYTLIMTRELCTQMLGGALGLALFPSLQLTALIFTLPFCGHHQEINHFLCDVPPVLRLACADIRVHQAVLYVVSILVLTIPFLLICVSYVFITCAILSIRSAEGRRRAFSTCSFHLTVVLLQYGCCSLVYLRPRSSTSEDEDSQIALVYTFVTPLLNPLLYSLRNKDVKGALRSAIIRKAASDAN
Outline: as §1

[18] = tested on: T18, O10Q1 Q10R E12D
T18 sequence (whole entry): T17 sequence (whole entry) with Q10R
Outline: as §1

[19] = tested on: O10A6; remark: listed apart in the source
Outline: as §1
Target sequence in this assay (as listed by the source): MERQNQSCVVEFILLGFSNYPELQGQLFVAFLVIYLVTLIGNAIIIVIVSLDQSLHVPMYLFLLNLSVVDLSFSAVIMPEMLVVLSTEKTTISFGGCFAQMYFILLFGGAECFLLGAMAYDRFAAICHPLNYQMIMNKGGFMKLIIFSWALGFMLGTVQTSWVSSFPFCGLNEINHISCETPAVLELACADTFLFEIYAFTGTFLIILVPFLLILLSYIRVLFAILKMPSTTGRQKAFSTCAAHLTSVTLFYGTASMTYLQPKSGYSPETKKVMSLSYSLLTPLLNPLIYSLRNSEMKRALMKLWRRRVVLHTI

[20] = tested on: O10A6; remark: listed apart in the source
Outline: as §1
Target sequence in this assay (as listed by the source): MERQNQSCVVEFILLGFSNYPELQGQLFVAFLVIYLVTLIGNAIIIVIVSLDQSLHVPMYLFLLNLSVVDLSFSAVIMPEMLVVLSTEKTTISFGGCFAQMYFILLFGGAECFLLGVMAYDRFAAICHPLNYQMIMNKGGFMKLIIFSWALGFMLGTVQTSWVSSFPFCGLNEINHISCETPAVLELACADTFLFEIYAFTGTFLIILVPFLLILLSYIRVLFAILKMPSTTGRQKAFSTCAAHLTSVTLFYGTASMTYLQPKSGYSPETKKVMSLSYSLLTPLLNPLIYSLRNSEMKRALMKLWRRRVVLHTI

Measured: odorant receptor agonist call;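 note: active if original authors judged signal statistically different from baseline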

CCCC(S)CCOC(C)=O (stereo not given)
inactive: [1] | [2] | [3] | [4] | [5] | [6] | [7] | [8] | [9] | [10] | [11] | [12] | [13] | [14] | [15] | [16] | [17] | [18]

CCC1OC(C)=C(O)C1=O (stereo not given)
inactive: [1] | [2] | [3] | [4] | [5] | [6] | [7] | [8] | [9] | [10] | [11] | [12] | [13] | [14] | [15] | [16] | [17] | [18]

CC1=C(O)C(=O)OC1C (stereo not given)
inactive: [1] | [2] | [3] | [4] | [5] | [6] | [7] | [8] | [9] | [10] | [11] | [12] | [13] | [14] | [15] | [16] | [17] | [18]

CCC(=O)OCCCc1ccccc1
inactive: [20]
active: [19] | [3]

CC1=C(O)C(=O)C(C)O1 (stereo not given)
inactive: [1] | [2] | [3] | [4] | [5] | [6] | [7] | [8] | [9] | [10] | [11] | [12] | [13] | [14] | [15] | [16] | [17] | [18]
